Compound activity deposited in PubChem BioAssay by Broad Institute.
CAL PDZ FP-1: inhibitors of human CAL PDZ peptide binding | Q9HD26 | purified CAL PDZ, TMR-peptide fluorescence polarization, 1 h | inhibition, % at 24.9 µM | actives 0.92% (n = 300,000);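 active means mean inhibition of at least 30% with at least half of replicates also reaching 30%; inconclusive means no clear call, values can overlap the other calls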;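 further: 0% = DMSO neutral control and 100% = excess unlabeled competitor peptide PRC23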
ALR inh: blocks human ALR sulfhydryl oxidase activity. P55789. inhibition, % (concentration not given with the values). actives 3.8% (n = 290,000). purified ALR, DTT oxidation, H2O2 HRP-luminol luminescence;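 active means mean replicate inhibition above about 79%, with every replicate also reaching it, limit read from the data; inconclusive means only one of the two criteria met; inactive means mean below limit and not every replicate reaching it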
Target sequence (P55789 whole entry, looked up): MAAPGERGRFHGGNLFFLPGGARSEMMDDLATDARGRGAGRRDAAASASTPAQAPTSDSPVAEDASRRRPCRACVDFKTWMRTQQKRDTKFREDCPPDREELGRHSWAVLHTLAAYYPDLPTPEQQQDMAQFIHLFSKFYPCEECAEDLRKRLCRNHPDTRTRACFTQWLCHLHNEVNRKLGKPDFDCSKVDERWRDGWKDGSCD
CAL PDZ FP-2: inhibitors of human CAL PDZ peptide binding. purified CAL PDZ, TMR-peptide fluorescence polarization, 1 h. inhibition, % at 20 µM. Q9HD26. AID 504414. actives 0.02% (n = 330,000);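 active means highest replicate inhibition of at least 40%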;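 further: plate controls were DMSO neutral control wells for no effect and unlabeled competitor peptide control wells for full effect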
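Material: tagged CAL PDZ protein CerCALP, purified; buffer or medium: sodium phosphate/NaCl buffer pH 7.4 with TCEP, IgG, Thesit; also added: fluorescent TMR peptide probe; schedule: 1 h incubation at room temperature before polarization reading; technique: fluorescence polarization from S- and P-plane intensities, G-factor corrected; control set: unlabelled peptide and DMSO controls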
Rtt109 HAT inh: blocks Candida albicans Rtt109/Vps75 acetyltransferase activity. Q5AAJ8. purified Rtt109/Vps75, ThioGlo CoA-SH fluorescence, 4 h. inhibition, % at 34.9 µM. actives 0.16% (n = 330,000). AID 540336;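 active means inhibition of at least 50% in every replicate; inconclusive means best replicate reaches 50% inhibition but some replicates fall short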
Target sequence (Q5AAJ8 whole entry, looked up): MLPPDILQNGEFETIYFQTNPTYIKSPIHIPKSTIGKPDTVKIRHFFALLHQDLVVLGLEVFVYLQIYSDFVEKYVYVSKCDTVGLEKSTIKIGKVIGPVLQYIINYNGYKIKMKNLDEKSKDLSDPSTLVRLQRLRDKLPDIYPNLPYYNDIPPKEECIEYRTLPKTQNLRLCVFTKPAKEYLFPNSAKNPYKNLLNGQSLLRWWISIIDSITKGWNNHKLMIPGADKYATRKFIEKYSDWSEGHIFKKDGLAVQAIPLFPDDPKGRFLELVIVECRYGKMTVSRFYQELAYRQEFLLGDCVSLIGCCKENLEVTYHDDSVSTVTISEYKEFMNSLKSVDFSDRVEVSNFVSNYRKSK
Dyrk1A ADPGlo: inhibitors of rat Dyrk1A kinase; Q63470; ADP-Glo luminescence, NFATc1 peptide; inhibition, % at 12.5 µM; actives 0.43% (n = 310,000); AID 504441; in the data active means inhibition above about 50%;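 further: plate controls were vehicle with enzyme for no effect and no enzyme for full effect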
* marks the source's active call; other numbers are inactive results; ? = inconclusive; nt = not tested or not shown; + = active, no number; ! = a repeat was not active. Shown are actives, neighbours in structure and some others; about 4.3% of the full set was active somewhere.

SMILES	CAL PDZ FP-1	ALR inh	CAL PDZ FP-2	Rtt109 HAT inh	Dyrk1A ADPGlo
Nc1ccc(Oc2ccc3nc(-c4ccccc4)c(-c4ccccc4)nc3c2)cc1	nt	-0.2	-0.7	-5.4	6.0
CCOc1cccc(/C=N/NC(=O)c2cc(C3CC3)[nH]n2)c1O	-3.3	97.6*	-3.6	-13.0	28.8
C=C1CC[C@@H]2[C@](C)(CO)[C@H](O)CC[C@@]2(C)[C@@H]1C/C=C1/C(=O)OCC1O (some centres undefined)	2.4	nt	0.7	1.2	-9.5
O=C1COc2ccc(C(=O)c3ccccc3C(=O)NCc3ccccc3)cc2N1	-1.8	-5.6	-3.4	12.6	-5.7
O=S(=O)(c1cccc(-c2n[nH]c(=S)n2-c2ccccc2Cl)c1)N1CCOCC1	6.9	98.9*	-1.2	-1.4	nt
O=C1COc2ccc(-c3csc(NCC4CCCO4)n3)cc2N1 (centres undefined)	nt	86.5*	1.2	2.7	4.8
Cc1cccc(C(=O)NCc2ccc(S(N)(=O)=O)cc2)c1[N+](=O)[O-]	45.8*	-4.3	-0.3	1.0	4.7
COc1ccc(NC(=O)CSc2nc(N)c(C#N)cc2C#N)cc1	-4.1	-8.0	-1.5	-4.3	-5.7
CC(C)NS(=O)(=O)c1ccc2c(c1)NCC2	-0.2	98.7*	-1.3	15.9	-1.7
COc1cc(-c2nc3ccccc3nc2-c2ccc(O)c(OC)c2)ccc1O	-4.0	98.9*	-1.1	4.0	6.9
COc1ccc(C(C2C(=O)CC(C)(C)CC2=O)C2C(=O)CC(C)(C)CC2=O)cc1	1.2	96.8*	-2.6	-3.3	-3.4
CC(NC(=O)c1ccc(Cn2cc([N+](=O)[O-])cn2)cc1)c1ccccc1 (centres undefined)	-4.3	-2.4	-0.7	5.1	-10.4
CCOC(=O)Cc1nc2ccccc2o1	nt	-5.0	nt	nt	nt
Cn1c(SCC(=O)Nc2cc(C(C)(C)C)nn2-c2ccccc2)nc2ccccc21	1.8	-26.6	-0.5	9.4	1.3
O=C1CSC(c2ccccc2)N1CC(O)c1ccc([N+](=O)[O-])cc1 (centres undefined)	-3.5	-18.0	0.0	-2.6	-3.5
COc1cc(/C=N/NC(=O)c2cccs2)ccc1O	-3.6	99.1*	1.0	1.1	4.2
Nc1c(Cl)cc(-c2csc(NC(CO)c3nc4ccccc4n3CCOCCO)n2)cc1Cl (centres undefined)	-3.1	6.5	0.6	2.9	-3.8
CCCCSc1nc(O)cc(=O)n1CC	-1.1	-4.8	-0.1	5.6	11.1
N#Cc1c(/N=C/c2ccc(-c3ccc(C(=O)O)c(Cl)c3)o2)sc2c1CCCC2	-2.9	98.8*	-1.2	-3.9	10.8
Cn1c(=S)[nH]c2cccnc21	5.6	96.7*	-2.9	nt	4.9
Cc1cccc(C(=O)OCC(=O)Nc2c(C)n(C)n(-c3ccccc3)c2=O)c1O	-1.8	14.7	-1.4	-3.3	nt
CC(C)Cn1c(N)c(C=O)c(=O)[nH]c1=O	1.2	-7.1	-3.4	1.5	-0.1
COCc1cc(C)nc(N/N=C/c2ccc(-c3ccc(C(=O)O)c(Cl)c3)o2)c1C#N	nt	97.7*	nt	nt	nt
CC(C)N(CCC(=O)c1ccc2ccccc2c1)Cc1ccccc1	-1.9	97.3*	-0.7	-13.3	7.4
COc1ccccc1C(=O)Nc1nc(-c2cccs2)c(NC(C)=O)s1	-2.9	-8.9	-0.9	-13.4	-2.1
SMILES	CAL PDZ FP-1	ALR inh	CAL PDZ FP-2	Rtt109 HAT inh	Dyrk1A ADPGlo
CCCCc1ccc(-c2csc(/C(C#N)=C/c3ccc(C)o3)n2)cc1	-5.9	0.1	0.2	0.1	-6.2
COC(=O)c1sccc1NC(=O)c1c(C)noc1C	-2.6	-0.1	-1.8	-3.1	-16.4
CNc1nc2c(c(=O)[nH]c(=O)n2C)n1CCCc1ccccc1	-3.6	8.4	-0.8	nt	-0.8
C=CCOc1ccc(/C=N/NC(=O)C(=O)N2CCCCCC2)cc1OC	-1.8	nt	-3.0	0.5	0.9
CCOC(=O)C1CCCN(c2c(NCCCN(CC)c3ccccc3)c(=O)c2=O)C1 (centres undefined)	-6.9	98.4*	-0.5	-4.2	1.7
COc1ccc(O)c(C(=O)c2cc(C#N)c(=O)n(-c3ccc(Cl)cc3)c2)c1	39.4*	12.6	-0.4	0.6	nt
CN(C)CC(C)(C)CN=Cc1c(O)[nH]c2ccccc12	2.9	99.4*	0.0	8.0	17.0
O=C(NNC(=S)Nc1ccccc1)c1cc(-c2cccnc2)nc2ccccc12	2.9	nt	-1.7	19.8	17.4
CCN(CC)c1ccc(/C=N/NC(=S)NC)c(O)c1	-0.5	98.0*	-3.6	4.9	-3.9
O=S(=O)(c1cccc(-c2nnc(SCc3nc4ccccc4s3)o2)c1)N1CCOCC1	-1.2	97.6*	-4.4	5.1	-1.8
CCC(=O)Oc1ccc(C(=O)Nc2c[nH]c(=O)[nH]c2=O)cc1	10.1	1.6	-2.7	-1.2	7.0
COC(=O)c1ccccc1NC(=O)N1CCN(c2ccc(OC)cc2)CC1	-3.6	41.1	-0.8	-0.1	-1.5
Cc1ccc2nc(COC(=O)c3ccc(Cl)nc3)cc(=O)n2c1	45.7*	-0.1	-0.1	3.0	1.6
CCOC(=O)C1CCCN(C2=NC(=O)/C(=C/c3ccc(N(C)C)cc3)S2)C1 (centres undefined)	0.4	99.9*	-0.7	-6.0	-0.5
COc1ccc(CNC(=S)N/N=C/c2ccc(O)c(OC)c2)cc1	-5.4	86.7*	-0.2	4.9	-7.7
CCOc1ccc(S(=O)(=O)NC(C)C(=O)NCc2ccc3c(c2)OCO3)cc1 (centres undefined)	75.8*	-4.5	0.0	-4.3	-4.5
CCC(C)N1C(=O)S/C(=C/c2ccc3c(c2)n(C)c(=O)n3C)C1=O (centres undefined)	-2.7	-2.5	-1.0	8.3	-66.8
COc1cc(NS(C)(=O)=O)ccc1Nc1c2ccccc2nc2ccccc12	0.6	98.6*	1.1	3.4	14.6
CCCCn1c(NCc2ccc3c(c2)OCO3)nc2ccccc21	3.4	92.1*	0.5	7.1	12.6
COc1ccc(N(C(=O)CSCC(=O)Nc2cc(C)on2)C(C(=O)NC2CCCCC2)c2ccc(O)c(O)c2)cc1 (centres undefined)	-4.4	85.0*	-3.2	2.8	-0.9
COc1ccc(Nc2ccccc2NC(=O)c2ccccc2Br)cc1	-0.1	82.3*	-2.1	15.8	-6.8
COc1ccc(-n2cc(C(=O)c3cc(Cl)ccc3O)cc(C#N)c2=O)cc1	-3.5	3.1	-0.9	5.3	-3.1
COc1ccc(CNC(=O)C2(c3ccc(Cl)cc3)CC2)cc1	-1.5	-5.7	-1.5	55.7*	2.4
CCc1ccc(-c2nc(CN3CCC(C(=O)NCCN(CC)c4ccccc4)CC3)c(C)o2)cc1	-3.8	98.6*	-0.1	-10.4	5.0
N#C/C(=C\c1ccc(N2CCOCC2)o1)C(=O)NCCc1ccccc1	2.9	88.7*	0.2	-8.0	-3.6
Cc1c(NC(=O)CN2C(=O)c3ccc([N+](=O)[O-])cc3C2=O)c(=O)n(-c2ccccc2)n1C	55.4*	-61.7	-0.7	-5.8	0.8
O=C(O)COc1ccc(C(=O)c2ccccc2)cc1	6.5	-3.2	0.3	-4.9	1.4
